Only some compounds are listed: those with a hit (about 3.8% of all), similar ones and a draw of the others.
KCNQ1 act – potentiates or activates the human KCNQ1 potassium channel. P51787. CHO-K1 KCNQ1, thallium flux FluxOR fluorescence; active compounds read high. B-score at 10 µM. hit rate 0.35% among 310,000. AID 2648;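 active means fluorescence ratio B-score, a plate-corrected score, at least three library SD, with initial intensity B-score within 5 SD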
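System: Stable KCNQ1 CHO-K1 line | Incubation: 90 min dye loading and 20 min compound exposure, both at room temperature | Measure: Ratio B score | Medium: Assay buffer for compound exposure, DMSO matched across wells | Compound dosing: Single-concentration screen | Probe or stimulus: K+/Tl+ depolarizing stimulus | Measured by: Kinetic FluxOR fluorescence, 10 s baseline plus 110 s post-stimulus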
KCNK3 inh – human KCNK3 channel inhibition, primary screen; hit rate 0.84% among 340,000; B-score at 10 µM; CHO-KCNK3 thallium flux, FluxOR fluorescence; active compounds read low;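 active means B-score under library mean minus 4 SD, starting fluorescence ratio at most library mean plus 5 SD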;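 further: more negative B-score means stronger inhibition of thallium flux through KCNK3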
KCNK9 block – human KCNK9 channel inhibition; Q9NPC2; HEK293 KCNK9, FluxOR thallium flux fluorescence; active compounds read low; B-score at 10 µM; hit rate 1.2% among 310,000;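 active means ratio B-score over 3 SD below the library mean, with starting fluorescence within 5 SD of its mean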;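 further: negative B-score means less thallium flux so channel inhibition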
Target sequence (Q9NPC2 whole entry, looked up): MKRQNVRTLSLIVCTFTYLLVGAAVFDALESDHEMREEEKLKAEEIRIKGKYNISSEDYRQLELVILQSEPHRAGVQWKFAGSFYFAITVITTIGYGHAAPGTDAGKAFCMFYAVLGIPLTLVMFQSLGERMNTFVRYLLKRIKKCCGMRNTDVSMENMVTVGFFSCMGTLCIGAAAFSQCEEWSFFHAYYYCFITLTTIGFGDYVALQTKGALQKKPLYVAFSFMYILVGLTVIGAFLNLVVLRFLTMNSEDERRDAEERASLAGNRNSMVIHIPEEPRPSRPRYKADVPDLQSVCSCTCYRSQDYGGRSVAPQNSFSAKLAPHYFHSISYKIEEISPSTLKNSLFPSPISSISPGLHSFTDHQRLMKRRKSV
Kir21 block – blocks the mouse Kir2.1 inward-rectifier potassium channel; P35561; HEK293-Kir2.1, FluxOR thallium flux fluorescence; active compounds read low; B-score at 10 µM; hit rate 0.85% among 310,000; AID 1672;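 active means fluorescence ratio B-score at or below minus 3 SD of library scores, with starting-brightness B-score within 2 SD, cut at about -4.2 in these data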;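 further: channel flux triggered by added potassium and thallium sulfate stimulus; B-score of peak minus minimum fluorescence over baseline after thallium stimulus; more negative B-score means stronger Kir2.1 block with less thallium influx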
hERG rescue – hERG (human) protection from proarrhythmic block; Q12809; CHO-hERG, FluxOR thallium flux, dofetilide IC70 present; activation (rescue from dofetilide block), less the hit threshold, % at 10 µM; hit rate 0.51% among 310,000; AID 1511;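 active means activation above the mean of controls blocked by dofetilide plus 5 SD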;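 further: thallium influx through hERG after potassium depolarization seen as dye fluorescence rise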
KCNQ1 inh – inhibitors of human KCNQ1 potassium channel; AID 2642; CHO-K1 KCNQ1, FluxOR thallium flux fluorescence; active compounds read high; B-score at 10 µM; P51787; hit rate 1.3% among 310,000;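 active means compounds whose thallium flux B-score, printed positive for inhibition, exceeds three library SD while starting fluorescence stays within three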;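 further: channel opened by potassium depolarization with thallium stimulus after 20 min compound exposure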
* hit, by the source's call; i = inactive; . = no result shown; ! = a repeat was not active.

SMILES | KCNQ1 act | KCNK3 inh | KCNK9 block | Kir21 block | hERG rescue | KCNQ1 inh
COc1ccccc1-n1c(C)nc(=O)c(-c2ccccc2)c1C | i | i | i | -0.01 | 5.3* | i
COC(=O)/C=C1\OC(c2ccccc2)=CC1=O | i | . | i | -10.4* | -34.2 | 8*
S=C(N/N=C/c1ccccc1Cl)Nc1cccc(Cl)c1Cl | 12* | i | i | -0.68 | 9.8* | i
Cc1cccc(OCC(=O)Nc2ccc(S(=O)(=O)Nc3onc(C)c3C)cc2)c1C | i | i | i | 1.39 | -12.0 | i
CC(C)C(=O)Nc1ccc2c(c1)Cc1cc(NC(=O)C(C)C)ccc1-2 | i | i | i | -0.43 | 6.0* | i
O=C(Oc1ccc2ccccc2c1Cl)N1CCCC1 | i | i | i | -0.55 | -10.4 | i
Nc1cc(=O)[nH]c(SCC(=O)Nc2ccc(N3CCCCC3)cc2)n1 | . | i | . | . | . | .
O=C1c2cccnc2C(=O)N1Cc1ccc(S(=O)(=O)N2CCOc3ccccc32)cc1 | i | i | i | 0.6 | -3.0 | i
COc1ccc(NC(=O)C2CCCCC2)cc1S(=O)(=O)N1CCOCC1 | . | i | . | . | . | .
O=C(NCCCCc1ccccc1)Nc1ccc(F)cc1F | i | i | i | 1.22 | -10.3 | i
CCOc1ccc(N(CC(=O)NC(C)(C)C)C(=O)CCC(=O)Nc2nccs2)cc1 | i | i | i | -0.41 | -6.0 | i
CN1CCN(NC(=O)Nc2cccc(F)c2)CC1 | i | i | i | -0.61 | -6.8 | 8*
c1ccc(CNCCC(Cc2ccccc2)c2ccco2)cc1 (centres undefined) | i | i | i | -11.8* | -13.7 | i
CCn1c(SCC(=O)Nc2ccc(OC)c(S(=O)(=O)N3CCCCC3)c2)nnc1C1CC1 | . | i | . | . | . | .
CC(C)CCNC(=O)C(c1ccc(O)cc1)N(Cc1ccco1)C(=O)CCC(=O)Nc1nccs1 (centres undefined) | i | i | i | 1.81 | -12.8 | i
Cc1ccc(C(=O)N(C)CC(=O)Nc2cccc(C)c2C)o1 | i | i | i | 0.7 | -4.0 | i
O=C(O)CN1C(=O)C(=O)N(Cc2ccc(C(F)(F)F)cc2)C1=O | i | i | i | 0.12 | 5.4* | i
CCN(CC)C(=O)CN1C(=O)C2CC=C(Cl)CC2C1=O (centres undefined) | i | i | i | 1.2 | 5.8* | i
O=C1OC(c2ccccc2)=C/C1=C/N1CCCCC1 | i | i | i | -0.23 | -7.1 | i
O=C(O)CCC(=O)Nc1cc(C(F)(F)F)cc(C(F)(F)F)c1 | i | i | i | 0.19 | -9.5 | i
Cc1ccc(-c2ccc3c(c2)S(=O)(=O)c2ccccc2C3=O)cc1 | i | . | i | 1.52 | -4.0 | i
CC(NC(=O)Nc1cccc([N+](=O)[O-])c1)(C(F)(F)F)C(F)(F)F | i | i | i | 0.58 | -22.4 | 12*
S=c1nc(-c2ccc(Br)cc2)oc2c1CCCC2 | i | i | i | 0.55 | 13.6* | i
CCCCNc1c(-c2cccc(-c3ccc(OC)cc3)c2)nc2cc(C)ccn12 | . | -8.74* | . | . | . | .
CCc1ccc(/C=C/C(=O)c2cc(Br)ccc(=O)c2O)cc1 | 38* | i | i | 1.02 | 0.2 | i
SMILES | KCNQ1 act | KCNK3 inh | KCNK9 block | Kir21 block | hERG rescue | KCNQ1 inh
CCOc1ccc(C(=O)NCC(C)NC(=O)c2ccc(OCC)cc2)cc1 (centres undefined) | i | i | i | 3.89 | -4.1 | 14*
CCOC(=O)C1=C(COC(=O)/C=C/c2cc(OC)c(OC)c(OC)c2)NC(=O)NC1C (centres undefined) | i | i | i | -0.17 | -10.2 | i
NC(=O)c1ccccc1NC(=O)N1CCOCC1 | 9* | i | i | -1.12 | 1.9 | i
COc1ccc(-c2nnc(-c3ccccc3O)o2)cc1 | i | i | i | 0.26 | 5.1* | i
Cc1ccc(S(=O)(=O)CCC(=O)Nc2sccc2C#N)cc1 | i | i | i | -4.62* | -5.2 | i
COC(=O)COc1ccc(S(=O)(=O)Nc2ccc3c(c2)OCO3)cc1 | i | i | i | 0.31 | -12.9 | i
O=C(CN1c2cccc3cccc(c23)S1(=O)=O)Nc1ccccc1 | i | i | i | 1.76 | -4.9 | i
Cn1c(=O)c(C(=O)c2ccc(S(C)(=O)=O)c(Cl)c2Cl)c(O)c2ccccc21 | i | i | i | -0.91 | -5.6 | i
CCCCCC(=O)NC(NC(=S)NC1CCS(=O)(=O)C1)C(Cl)(Cl)Cl (centres undefined) | i | i | i | 0.19 | 5.6* | i
CCOc1ccc(N(CC(=O)N2CCCC2)S(=O)(=O)c2ccc(Cl)cc2)cc1 | i | i | i | 0.36 | -14.5 | i
O=C(CN1CCN(c2ccccc2F)CC1)N1N=CCC1c1ccccc1 (centres undefined) | i | i | i | -0.76 | -7.0 | i
COc1cc(OC)c(OC)cc1CN1CCN(Cc2ccc(SC)cc2)CC1 | i | i | i | -5.51* | -6.2 | i
Cc1ccc(CNC(=O)C2CCCN(S(=O)(=O)N3CCC(C)CC3)C2)cc1 (centres undefined) | i | i | i | -0.24 | -8.7 | i
O=C(N/N=C/c1ccccn1)c1cc(-c2ccc(Br)cc2)nc2ccccc12 | 14* | i | i | 1.46 | -0.6 | i
COc1ccc(N2C(=O)C3CCCN3C2=O)cc1 (centres undefined) | i | i | i | 0.78 | 4.9* | i
COc1ccc(CN(C)C(=S)Nc2ccc(OC(F)F)cc2)cc1 | i | i | i | -1.85 | -21.0 | i
O=c1[nH]c(C(Cl)(Cl)Cl)nc2ccc3ccccc3c12 | 25* | i | i | 0.06 | 5.1* | i
Cc1ccc2c(CN(C)Cc3ccc(Cl)cc3Cl)cc(=O)oc2c1 | i | i | i | 0.1 | -9.9 | i
CC(C)(C)C(=O)/C(C#N)=C/c1cccs1 | i | i | i | -0.05 | -3.2 | i
Cc1nc(-c2ccc(NC(=O)Cc3ccccc3)cc2)cs1 | 8* | i | i | 0.2 | 2.1 | i
O=C(NC(=S)Nc1nc2ccccc2s1)c1cccs1 | 54* | i | i | 0.84 | 52.5* | i
NC(=S)Nc1nc2ccccc2s1 | 8* | i | i | -0.87 | -3.5 | i
CCN(CC)c1ccc2nc3ccc(N)cc3[n+](-c3ccccc3)c2c1 | . | -9.15* | . | . | . | .
Cc1ccc(NC(=O)CSCC(=O)Nc2ccccc2N2CCCC2)cc1 | i | i | i | -6.66* | -5.9 | i
O=C(Cc1ccccc1)Nc1cccc(-c2nnc(-c3ccco3)o2)c1 | i | i | i | 0.93 | -13.3 | i

Bioassay records (PubChem BioAssay)
